According to ChEMBL document CHEMBL1149147, “NR2B-selective N-methyl-D-aspartate antagonists: synthesis and evaluation of 5-substituted benzimidazoles” (J Med Chem, 2004):

Experiments:
[1] = target: T1, Glutamate NMDA receptor; GRIN1/GRIN2B (Homo sapiens, UniProt Q05586+Q13224); experiment: Compound was evaluated for in vitro inhibition of [3H][(E)-N-(2-methoxybenzyl)cinnamamidine binding to human NR1a/NR2B receptors expressed in LtK-cells; type: cell-based
[2] = target: T2, Adrenergic receptor alpha-1 (Rattus norvegicus, UniProt P15823+P23944+P43140); experiment: In vitro inhibitory activity against alpha-1 adrenergic receptor binding to rat brain membranes; parameters: species or system Membrane
T2 sequence (P15823 whole entry): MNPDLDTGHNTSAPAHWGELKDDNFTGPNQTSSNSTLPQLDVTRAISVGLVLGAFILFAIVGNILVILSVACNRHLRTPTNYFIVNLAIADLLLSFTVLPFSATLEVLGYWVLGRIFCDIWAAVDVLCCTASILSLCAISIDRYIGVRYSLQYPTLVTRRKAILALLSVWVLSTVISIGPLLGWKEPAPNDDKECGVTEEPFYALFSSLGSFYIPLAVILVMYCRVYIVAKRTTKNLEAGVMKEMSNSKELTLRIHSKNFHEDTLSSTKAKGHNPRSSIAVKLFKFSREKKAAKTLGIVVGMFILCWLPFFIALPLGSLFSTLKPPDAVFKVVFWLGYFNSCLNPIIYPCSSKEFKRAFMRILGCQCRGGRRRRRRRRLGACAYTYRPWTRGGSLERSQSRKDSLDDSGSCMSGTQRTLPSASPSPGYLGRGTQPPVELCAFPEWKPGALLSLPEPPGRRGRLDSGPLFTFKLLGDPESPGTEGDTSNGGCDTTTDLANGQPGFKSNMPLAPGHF
T2 sequence (P23944 whole entry): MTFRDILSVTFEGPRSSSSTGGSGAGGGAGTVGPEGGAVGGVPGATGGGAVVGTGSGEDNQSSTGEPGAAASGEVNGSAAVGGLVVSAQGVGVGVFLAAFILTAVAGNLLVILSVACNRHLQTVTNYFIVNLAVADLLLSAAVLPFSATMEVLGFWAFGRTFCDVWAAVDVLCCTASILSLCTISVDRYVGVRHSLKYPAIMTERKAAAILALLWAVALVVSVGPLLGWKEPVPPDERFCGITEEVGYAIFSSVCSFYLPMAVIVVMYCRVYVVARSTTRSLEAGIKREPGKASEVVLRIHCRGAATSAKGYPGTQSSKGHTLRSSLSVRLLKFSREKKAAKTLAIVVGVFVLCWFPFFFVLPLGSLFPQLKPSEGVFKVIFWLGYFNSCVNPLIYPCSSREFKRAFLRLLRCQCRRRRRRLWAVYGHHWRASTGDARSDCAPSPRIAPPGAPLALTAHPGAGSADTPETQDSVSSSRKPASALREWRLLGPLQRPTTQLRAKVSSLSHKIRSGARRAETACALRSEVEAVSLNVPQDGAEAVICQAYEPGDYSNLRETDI
T2 sequence (P43140 whole entry): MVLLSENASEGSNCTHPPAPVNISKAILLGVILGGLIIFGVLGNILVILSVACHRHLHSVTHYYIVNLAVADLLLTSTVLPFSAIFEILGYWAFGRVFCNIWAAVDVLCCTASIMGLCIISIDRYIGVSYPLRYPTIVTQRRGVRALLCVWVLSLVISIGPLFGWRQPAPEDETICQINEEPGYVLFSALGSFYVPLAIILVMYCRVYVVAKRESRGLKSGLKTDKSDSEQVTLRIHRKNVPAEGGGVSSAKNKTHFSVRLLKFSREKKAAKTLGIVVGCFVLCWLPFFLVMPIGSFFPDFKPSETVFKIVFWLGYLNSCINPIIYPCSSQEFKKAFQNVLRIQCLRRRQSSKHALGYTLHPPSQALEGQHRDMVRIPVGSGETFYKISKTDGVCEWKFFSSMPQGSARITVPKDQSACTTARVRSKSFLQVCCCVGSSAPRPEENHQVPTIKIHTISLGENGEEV
How it was run: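 Competition binding to α1-adrenergic receptors on membranes prepared from rat brain, using the prazosin binding assay. IC50 is the geometric mean of at least 4 determinations.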

[3] = target: T1, Glutamate NMDA receptor; GRIN1/GRIN2B; experiment: In vitro inhibition of Glu/Gly stimulated [Ca2+] influx in LtK-cells expressing the hNR1a/NR2B receptor; type: functional
How it was run: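 Fluorescence readout of Ca2+ flux stimulated by glutamate/glycine in Ltk- cells stably expressing human NR1a/NR2B, measured as inhibition. IC50 is the geometric mean of at least n = 4, with 2×SEGM given.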

[4] = target: Voltage-gated inwardly rectifying potassium channel KCNH2 (Homo sapiens, UniProt Q12809); experiment: In vitro inhibition of MK-499 binding to hERG in HEK293 cells; type: cell-based; conditions: read-out: IP
Sequence of Voltage-gated inwardly rectifying potassium channel KCNH2 (Q12809 whole entry): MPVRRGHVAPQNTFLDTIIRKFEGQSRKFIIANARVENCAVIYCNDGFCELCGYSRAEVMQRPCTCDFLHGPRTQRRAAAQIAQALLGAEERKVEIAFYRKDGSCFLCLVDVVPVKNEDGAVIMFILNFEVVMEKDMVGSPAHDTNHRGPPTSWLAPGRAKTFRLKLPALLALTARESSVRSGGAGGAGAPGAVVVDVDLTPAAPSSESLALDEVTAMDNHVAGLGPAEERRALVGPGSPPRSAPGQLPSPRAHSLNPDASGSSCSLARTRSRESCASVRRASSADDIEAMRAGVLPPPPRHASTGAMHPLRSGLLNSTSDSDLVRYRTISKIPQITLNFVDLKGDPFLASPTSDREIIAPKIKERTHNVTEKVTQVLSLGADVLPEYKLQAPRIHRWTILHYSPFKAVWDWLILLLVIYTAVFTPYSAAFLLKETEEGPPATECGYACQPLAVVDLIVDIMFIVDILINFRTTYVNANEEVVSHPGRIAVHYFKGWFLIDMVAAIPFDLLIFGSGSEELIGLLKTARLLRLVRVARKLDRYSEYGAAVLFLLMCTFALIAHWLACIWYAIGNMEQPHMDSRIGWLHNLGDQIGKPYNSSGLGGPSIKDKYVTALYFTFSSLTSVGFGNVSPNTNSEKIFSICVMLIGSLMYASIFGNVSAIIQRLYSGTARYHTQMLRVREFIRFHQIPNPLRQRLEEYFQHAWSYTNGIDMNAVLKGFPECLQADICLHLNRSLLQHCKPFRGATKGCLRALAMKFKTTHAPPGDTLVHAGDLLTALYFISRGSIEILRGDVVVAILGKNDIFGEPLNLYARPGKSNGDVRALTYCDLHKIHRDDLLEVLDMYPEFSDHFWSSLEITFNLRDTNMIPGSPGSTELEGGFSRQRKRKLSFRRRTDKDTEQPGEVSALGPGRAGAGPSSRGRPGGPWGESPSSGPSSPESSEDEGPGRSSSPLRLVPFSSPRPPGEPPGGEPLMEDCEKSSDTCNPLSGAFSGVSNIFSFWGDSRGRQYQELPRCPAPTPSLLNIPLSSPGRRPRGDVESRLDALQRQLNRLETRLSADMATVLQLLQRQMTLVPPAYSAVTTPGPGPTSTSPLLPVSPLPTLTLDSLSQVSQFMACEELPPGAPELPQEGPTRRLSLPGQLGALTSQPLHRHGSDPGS

Rattus norvegicus [5] = experiment: Compound was evaluated in vivo for carrageenan induced mechanical hyperalgesia in rats, intravenously; type: functional
How it was run: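 Male Sprague-Dawley rats (100–120 g) received 4.5 mg carrageenan in 0.15 mL saline intraplantar, or saline. Agent was given iv in 50% PEG-200/D5W (n = 6/dose) 15 min before the paw pressure read at 3 h. Threshold was taken as vocalization on an algometer.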

[6] = Oral bioavailability in dog (mongrel); type: ADME, organism-based, Canis lupus familiaris; conditions: in vivo
How it was run: (§1)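 Single doses in dogs (n = 2): 1 mg/kg iv in 100% DMSO, or 3 mg/kg po gavaged in 1% methylcellulose suspension. Plasma was sampled at multiple time points up to 24 h. Interanimal variability was below 20%.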

[7] = Plasma clearance (in vivo) in mongrel dogs was determined; type: ADME, organism-based, Canis lupus familiaris; conditions: dog; how it was run: as §1
[8] = Oral bioavailability in rat; type: ADME, organism-based; conditions: in vivo
How it was run: (§2)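 Conscious male Sprague-Dawley rats (n = 3–4) given single doses: 2 mg/kg iv in 100% DMSO, or 10 mg/kg po by gavage in 1% methylcellulose. Plasma was sampled at multiple times up to 24 h. Interanimal variability was below 20%.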

[9] = Half-life in mongrel dogs was determined; type: ADME, organism-based, Canis lupus familiaris; conditions: dog, in vivo; how it was run: as §1
[10] = Plasma clearance (in vivo) in rats was determined; type: ADME, organism-based; conditions: rat; how it was run: as §2
[11] = Half-life in rats was determined; type: ADME, organism-based; conditions: rat, in vivo; how it was run: as §2
Rattus norvegicus [12] = experiment: Compound was evaluated in vivo for carrageenan induced mechanical hyperalgesia in rats, perorally; type: functional
How it was run: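 Male Sprague-Dawley rats (100–120 g) received 4.5 mg carrageenan intraplantar, with a 3 h post-injection paw pressure (vocalization) threshold. Agent was gavaged in 1% methylcellulose suspension (n = 8/dose) 1 h before the reading. Response is expressed as % of carrageenan hyperalgesia; the highest oral dose was 30 mg/kg, one determination.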

T1 sequence (Q13224 whole entry, other chains not shown): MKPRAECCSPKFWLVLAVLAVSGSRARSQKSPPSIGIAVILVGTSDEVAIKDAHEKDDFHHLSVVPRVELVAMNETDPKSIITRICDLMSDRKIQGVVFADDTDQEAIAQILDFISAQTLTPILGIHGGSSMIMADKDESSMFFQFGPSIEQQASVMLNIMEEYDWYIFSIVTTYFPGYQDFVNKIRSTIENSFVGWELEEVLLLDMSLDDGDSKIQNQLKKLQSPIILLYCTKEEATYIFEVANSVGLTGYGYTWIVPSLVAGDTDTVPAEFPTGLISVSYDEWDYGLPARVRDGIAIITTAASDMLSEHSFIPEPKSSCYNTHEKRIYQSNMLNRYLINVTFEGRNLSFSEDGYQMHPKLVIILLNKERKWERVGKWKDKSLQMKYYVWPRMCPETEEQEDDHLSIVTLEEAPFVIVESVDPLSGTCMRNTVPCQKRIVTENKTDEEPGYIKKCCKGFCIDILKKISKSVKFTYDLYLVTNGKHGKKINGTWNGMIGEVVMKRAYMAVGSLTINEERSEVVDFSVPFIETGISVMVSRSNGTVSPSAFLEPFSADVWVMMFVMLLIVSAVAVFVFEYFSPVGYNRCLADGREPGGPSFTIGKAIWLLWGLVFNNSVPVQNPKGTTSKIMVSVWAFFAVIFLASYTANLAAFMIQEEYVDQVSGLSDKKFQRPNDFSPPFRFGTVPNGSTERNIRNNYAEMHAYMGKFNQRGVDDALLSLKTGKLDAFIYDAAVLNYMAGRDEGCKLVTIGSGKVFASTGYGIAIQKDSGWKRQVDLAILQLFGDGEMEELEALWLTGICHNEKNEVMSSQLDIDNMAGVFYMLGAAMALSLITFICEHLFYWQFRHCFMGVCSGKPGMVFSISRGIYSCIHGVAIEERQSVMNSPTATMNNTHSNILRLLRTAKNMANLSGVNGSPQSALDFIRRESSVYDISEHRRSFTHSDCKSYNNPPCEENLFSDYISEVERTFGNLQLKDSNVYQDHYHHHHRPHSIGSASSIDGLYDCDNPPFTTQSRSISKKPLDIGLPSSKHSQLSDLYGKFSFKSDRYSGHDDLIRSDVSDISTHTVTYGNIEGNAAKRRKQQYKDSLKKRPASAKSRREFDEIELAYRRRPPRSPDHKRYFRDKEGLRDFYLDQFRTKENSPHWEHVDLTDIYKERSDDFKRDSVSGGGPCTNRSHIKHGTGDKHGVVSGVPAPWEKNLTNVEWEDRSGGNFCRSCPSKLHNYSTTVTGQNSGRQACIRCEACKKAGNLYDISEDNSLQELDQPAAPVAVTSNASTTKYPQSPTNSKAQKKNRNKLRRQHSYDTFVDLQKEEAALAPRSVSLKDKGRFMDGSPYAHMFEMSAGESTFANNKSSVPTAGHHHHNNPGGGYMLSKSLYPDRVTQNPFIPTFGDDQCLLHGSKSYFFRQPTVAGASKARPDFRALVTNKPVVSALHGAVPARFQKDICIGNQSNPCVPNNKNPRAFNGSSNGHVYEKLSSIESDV

SMILES	Ki [1]	IC50 [2]	IC50 [3]	IC50 [4]	Activity (Rattus norvegicus [5])	bioavailability [6]	clearance [7]	bioavailability [8]	half-life [9]	clearance [10]	half-life [11]	Activity (Rattus norvegicus [12])
Oc1ccc2[nH]c(CN3CCC(Cc4cccc(F)c4)CC3)nc2c1	4.2 nM	520 nM	44 nM	2100 nM								
c1ccc(CC2CCN(Cc3nc4ccccc4[nH]3)CC2)cc1	420 nM	2800 nM	710 nM	1400 nM								
CC(C)S(=O)(=O)Nc1ccc2[nH]c(Cc3ccc(Oc4ccccc4)cc3)nc2c1	15 nM	3100 nM	14 nM									
Cc1ccc(CC2CCN(Cc3nc4cc(O)ccc4[nH]3)CC2)cc1	0.4 nM	830 nM	5.7 nM	390 nM								
CS(=O)(=O)Nc1ccc2nc(CN3CCC(Cc4ccccc4)CC3)[nH]c2c1	0.99 nM	1500 nM	1.9 nM	340 nM								
CN(c1ccc2[nH]c(Cc3ccc(Oc4ccccc4)cc3)nc2c1)S(C)(=O)=O	470 nM	2000 nM	25 nM	640 nM								
O=[N+]([O-])c1ccc2[nH]c(Cc3ccc(Oc4ccccc4)cc3)nc2c1		1200 nM	6600 nM	770 nM								
Oc1ccc2[nH]c(Cc3ccc(Oc4ccccc4)cc3)nc2c1	3.2 nM	200 nM	9.2 nM	720 nM								
N#Cc1ccc2[nH]c(Cc3ccc(Oc4ccccc4)cc3)nc2c1	790 nM	3400 nM	800 nM	1100 nM								
Oc1cccc2[nH]c(Cc3ccc(Oc4ccccc4)cc3)nc12	140 nM	5500 nM	150 nM	860 nM								
CCCS(=O)(=O)Nc1ccc2[nH]c(Cc3ccc(Oc4ccccc4)cc3)nc2c1	21 nM	4800 nM	19 nM	400 nM								
Oc1ccc2[nH]c(CN3CCC(Cc4ccc(F)cc4)CC3)nc2c1	1.1 nM	620 nM	12 nM	500 nM								
CC(C)S(=O)(=O)Nc1ccc2[nH]c(CN3CCC(Cc4ccccc4)CC3)nc2c1	240 nM	570 nM	300 nM									
Nc1ccc2[nH]c(Cc3ccc(Oc4ccccc4)cc3)nc2c1	180 nM	2600 nM	78 nM	120 nM								
Oc1ccc2[nH]c(CN3CCC(Cc4ccccc4)CC3)nc2c1		670 nM	8.2 nM	2600 nM	3.3 mg/kg	90%	0.6 mL/min/kg	20%	6.7 h	22.8 mL/min/kg	> 8 h	
CC(=O)Nc1ccc2[nH]c(Cc3ccc(Oc4ccccc4)cc3)nc2c1	93 nM	20000 nM	42 nM	2600 nM								
CCS(=O)(=O)Nc1ccc2[nH]c(Cc3ccc(Oc4ccccc4)cc3)nc2c1	3 nM	2800 nM	2.1 nM	1600 nM								
Oc1ccc2[nH]c(CN3CCC(Cc4c(F)cccc4F)CC3)nc2c1	0.82 nM	2600 nM	21 nM	3000 nM								
CS(=O)(=O)Nc1ccc2[nH]c(Cc3ccc(Oc4ccccc4)cc3)nc2c1	0.68 nM	4000 nM	0.72 nM	120 nM				97%		8.3 mL/min/kg	1.97 h	>30 mg/kg
O=S(=O)(Nc1ccc2[nH]c(Cc3ccc(Oc4ccccc4)cc3)nc2c1)c1ccccc1	17 nM	14000 nM	49 nM	680 nM								
COc1ccc2[nH]c(Cc3ccc(Oc4ccccc4)cc3)nc2c1	8400 nM	530 nM	9200 nM									
c1ccc(Oc2ccc(Cc3nc4ccccc4[nH]3)cc2)cc1	260 nM	4200 nM	200 nM	2000 nM								
Oc1ccc2[nH]c(CN3CCC(Cc4ccccc4F)CC3)nc2c1	0.85 nM	730 nM	9.7 nM	2900 nM	<3 mg/kg	87%	0.6 mL/min/kg	6.4%	6.5 h	12.3 mL/min/kg	1 h	
